Assays:
Plasmodium falciparum = experiment: Antiprotozoal activity against erythrocytic stage of Plasmodium falciparum NF54 after 48 hrs by [3H]- hypoxanthine incorporation assay; assay type: functional
Trypanosoma cruzi = experiment: Antiprotozoal activity against Trypanosoma cruzi Tulahuen C4 infected in rat L6 cells after 96 hrs by beta-galactosidase reporter gene assay; assay type: functional, cell-based; details: Tulahuen C4, L6, 96 h
[1] = Selectivity index, ratio of IC50 for rat L6 cells to IC50 for erythrocytic stage of Plasmodium falciparum NF54; assay type: toxicity; details: read-out: Ratio IC50
[2] = Selectivity index, ratio of IC50 for rat L6 cells to IC50 for bloodstream form of Trypanosoma brucei rhodesiense STIB900; assay type: toxicity; details: read-out: Ratio IC50
[3] = Selectivity index, ratio of IC50 for rat L6 cells to IC50 for amastigote form of Leishmania donovani MHOM/ET/67/L82; assay type: toxicity; details: read-out: Ratio IC50
Leishmania donovani = experiment: Antiprotozoal activity against amastigote form of Leishmania donovani MHOM/ET/67/L82 after 72 hrs by Alamar Blue assay; assay type: functional; details: MHOM/ET/67/L82, 72 h
[4] = Selectivity index, ratio of IC50 for rat L6 cells to IC50 for Trypanosoma cruzi Tulahuen C4; assay type: toxicity; details: read-out: Ratio IC50
[5] = system: Trypanosoma brucei rhodesiense; experiment: Antiprotozoal activity against bloodstream form of Trypanosoma brucei rhodesiense STIB900 after 72 hrs by Alamar Blue assay; assay type: functional; details: STIB900, 72 h
L6 = experiment: Cytotoxicity against rat L6 cells after 72 hrs by Alamar Blue assay; assay type: cell-based; details: L6, 72 h
Summary of the method: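 Rat L6 cytotoxicity IC50 values (μM) are averages of three independent assays.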

Row | IC50 (Plasmodium falciparum) [µM] | IC50 (Trypanosoma cruzi) [µM] | IC50 [5] [µM] | Structure (SMILES) | selectivity ratio [1] | selectivity ratio [2] | selectivity ratio [3] | IC50 (Leishmania donovani) [µM] | selectivity ratio [4] | IC50 (L6) [µM]
1 | 2 | 5 | 0.42 | C=C(C[C@H](OC(=O)/C(C)=C\C)[C@@H]1C(=C)C(=O)O[C@H]1/C=C(\C)C=O)C(C)=O | 0.9 | 4.3 | 4.7 | 0.38 | 0.3 | 1.8
2 | 7.8 | 29.3 | 0.61 | C=C1C(=O)O[C@H]2/C=C(/C)[C@@H](O)C[C@H](O)C(=C)C[C@H](OC(=O)/C(C)=C\C)[C@@H]12 | 0.6 | 8.3 | 0.4 | 13.2 | 0.2 | 5.1
3 | 1.9 | 2.8 | 0.4 | C=C1C[C@H](OC(=O)/C(C)=C\C)[C@H]2C(=C)C(=O)O[C@H]2/C=C(/C)[C@@H](O)CC1=O | 0.8 | 3.9 | 3.1 | 0.5 | 0.5 | 1.5
4 | 9.6 | 26.1 | 1.4 | C=C1C(=O)O[C@H]2/C=C(/C)[C@@H](O)C[C@@H](O)/C(C)=C\[C@H](OC(=O)/C(C)=C\C)[C@@H]12 | 0.5 | 3.9 | 0.6 | 8.4 | 0.2 | 5.3
5 | 1.9 | 9.8 | 0.4 | C=C1C(=O)O[C@H]2/C=C(/C)[C@@H](O)C/C=C(\C=O)C[C@H](OC(=O)/C(C)=C\C)[C@@H]12 | 0.9 | 3.9 | 1.1 | 1.6 | 0.2 | 1.8
6 | 6.2 | 26.7 | 0.36 | C=C1C(=O)O[C@H]2/C=C(/C)[C@@H](O)C[C@H](O)C(=C)C[C@H](OC(=O)/C(C)=C/C)[C@@H]12 | 0.8 | 14.1 | 1 | 5.3 | 0.2 | 5.1
7 | 4.7 | 37.3 | 0.08 | C=C1C(=O)O[C@@H]2/C=C(/C)[C@@H]3C[C@H](O)[C@@](CO)(C[C@H](OC(=O)/C(C)=C\C)[C@@H]12)O3 | 1.1 | 63.1 | 0.5 | 9.8 | 0.1 | 5.1
8 |  | 4.2 | 4.6 | C=C(C)C(=O)O[C@H]1C/C(C)=C/C[C@H](O)/C(C)=C\[C@@H]2OC(=O)C(=C)[C@@H]21 |  | 6.1 |  |  | 6.1 | 28.2
9 | 3 | 7.3 | 1.2 | C=C1C(=O)O[C@H]2/C=C(/C)[C@@H](O)C[C@@H]3O[C@]3(C)C[C@H](OC(=O)/C(C)=C/C)[C@@H]12 | 1.8 | 4.5 | 1.9 | 2.7 | 0.7 | 5.3
10 | 7.9 | 31.1 | 0.88 | C=C1C(=O)O[C@H]2/C=C(/C)[C@H](O)C[C@H](O)C(=C)C[C@H](OC(=O)/C(C)=C\C)[C@@H]12 | 0.9 | 8.3 | 0.3 | 23 | 0.2 | 7.3
11 | 8.5 | 10.9 | 1.3 | C=C1C(=O)O[C@H]2[C@H]1[C@@H](OC(=O)/C(C)=C\C)CC(=C)[C@@H]1C=C[C@@](C)(O)[C@H]21 | 0.68 | 4.4 | 7.2 | 0.8 | 0.6 | 5.8
12 | 2.2 | 11.3 | 1.2 | C=C1C(=O)O[C@@H](/C=C(\C)C=O)[C@@H]1[C@H](/C=C(/C)C(C)=O)OC(=O)/C(C)=C\C | 2.3 | 4.3 | 11.2 | 0.5 | 0.5 | 5.2
13 | 3.1 | 11.3 | 2.1 | C=C1C(=O)O[C@H]2/C=C(/C)[C@@H](O)C/C=C(\C)C[C@H](OC(=O)/C(C)=C\C)[C@@H]12 | 1.6 | 2.4 | 1.8 | 2.7 | 0.4 | 4.9
14 |  |  |  | CCCCCCCCCCCCCCCCOP(=O)([O-])OCC[N+](C)(C)C [MILTEFOSINE] |  |  |  | 0.13 |  | 
15 |  |  |  | COc1cc([C@@H]2c3cc4c(cc3[C@H](O)[C@H]3COC(=O)[C@H]23)OCO4)cc(OC)c1OC [PODOFILOX] |  |  |  |  |  | 0.016

Row | Structure (SMILES) | IC50 (Plasmodium falciparum) [µM] | IC50 (Trypanosoma cruzi) [µM] | IC50 [5] [µM] | selectivity ratio [1] | selectivity ratio [2] | selectivity ratio [3] | IC50 (Leishmania donovani) [µM] | selectivity ratio [4] | IC50 (L6) [µM]
16 | O=C(Cn1ccnc1[N+](=O)[O-])NCc1ccccc1 [BENZNIDAZOLE] |  | 2 |  |  |  |  |  |  | 

Source: ChEMBL document CHEMBL4038265, “Antiprotozoal Activity-Based Profiling of a Dichloromethane Extract from Anthemis nobilis Flowers” (J Nat Prod, 2017)
